In the library only some 9.4% were active in any assay of this set; here they are far more common.
Mdm2-MdmX inh: human Mdm2/MdmX binding inhibition; 330,000 tested, 3% active; inhibition, % at 8 µM; SaOS-2 split-luciferase Mdm2/MdmX complementation, luminescence; AID 485346; O15151+Q00987;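 active means inhibition of at least 50% at 8 µM in the primary screen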
Beta apoptosis: beta cell apoptosis inhibition; protection from apoptosis, % (concentration not given with the values); 300,000 tested, 0.8% active; AID 435005; INS-1E cytokine-induced death, ATP luminescence, 48 h; percent of positive-control rescue, neutral wells zero;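 active means Every replicate reaches about 75%, or at least half do and their mean reaches it too, limit read from the data; inconclusive means At least half of replicates reach the limit but their mean does not; inactive means Under half of replicates reach the limit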;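 further: 0% = cytokine-treated negative control wells and 100% = positive control rescue; higher means more ATP so stronger rescue from cytokine killing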
T cruzi repl: blocks replication of Trypanosoma cruzi | inhibition, % (no concentration beside the values) | T. cruzi beta-gal in NIH3T3, luminescence, 90 h | 300,000 tested, 1.4% active;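 active means mean inhibition across valid replicates above about 55%, limit read from the data; inconclusive means mean below that limit but half or more replicates reach it; inactive means mean below it, under half of replicates reach it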;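 further: signal also drops with host cell toxicity which is not excluded here; 0% = plate median of DMSO wells and 100% = zero luminescence signal; higher percent means less beta-gal luminescence so fewer parasites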
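Read-out: Parasite load inhibition, % | Test system: Mouse NIH/3T3 fibroblasts infected with β-gal-expressing T. cruzi Tulahuen C4 | Amount: 5,000 cells/well | Medium: DMEM, 2% fetal bovine serum | Signal: GalScreen β-gal luminescence, detergent lysis, 60 min | Timing: 3 h attach, ≥90 h co-culture | Also added: Tulahuen C4 trypomastigotes, 5000/well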
SKKanGAS inh: inhibitors of SKKanGAS S. pyogenes growth in kanamycin (SK-promoter or general growth effect) | BacTiter-Glo, 6 h | inhibition, % at 7.5 µM | 300,000 tested, 1.3% active;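 active means mean replicate score, as percent of positive control median, at least 50; inconclusive means mean below 50 but one replicate at or above 50; inactive means mean and every replicate below 50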;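 further: strain carries kanamycin resistance gene driven by streptokinase promoter and grows in 40 µg/ml kanamycin; loss of luminescence reflects streptokinase promoter inhibition or plain growth inhibition; 0% = median of DMSO wells and 100% = positive control at its reference dose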
CSC inhib: blocks cancer stem cells; cancer stem cell-like cells viability, luminescence; inhibition, % at 7.5 µM; 300,000 tested, 1.1% active; AID 2717; in the data active means inhibition above about 75%; inconclusive means no clear call, values can overlap the other calls; tested in HMLE shEcad cells
L major viab: Leishmania major promastigote growth inhibition; Leishmania major promastigotes, resazurin fluorescence viability; inhibition, % at 10 µM; 200,000 tested, 9% active; AID 1063; in the data active means inhibition above about 50%;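 further: promastigotes grown with compound for 44 hours at 28 °C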
* hit, by the source's call; ? = inconclusive; · = no result shown.

SMILES	Mdm2-MdmX inh	Beta apoptosis	T cruzi repl	SKKanGAS inh	CSC inhib	L major viab
CC(C)(O)C#Cc1ccc(CN2CCN(CCc3ccccc3)C(CCO)C2)s1 (stereo not given)	-1.6	-12.9	2.9	0.3	2.5	80.0*
O=C(COc1coc(CN2CCN(Cc3ccccc3)CC2)cc1=O)Nc1ccccc1	-7.8	·	46.2	-14.4	-9.9	·
Nc1ccc(-c2ccc(N)cc2C(F)(F)F)c(C(F)(F)F)c1	25.5	-4.7	27.5	60.0*	3.8	21.1
Cc1ccc(S(=O)(=O)Nc2ccc(NC(=O)c3c(F)c(F)c(F)c(F)c3F)cc2)cc1	8.1	5.1	8.5	19.7	24.5	38.0
Cc1ccc(C)c(-c2nnc(NC(=O)c3ccc([N+](=O)[O-])o3)o2)c1	18.9	35.8	46.7	79.8*	12.4	·
CC1CCN(C(=O)c2ccc(Br)c(S(=O)(=O)N3CCOCC3)c2)CC1	6.9	-0.6	-2.4	12.5	12.7	·
Nc1ccc(S(=O)(=O)NNC(=O)C(=O)NNc2ccccc2)cc1	-14.7	-3.6	67.2*	0.5	-5.6	86.9*
COc1ccc(NC(=O)CNC(=O)CC23CC4CC(CC(C4)C2)C3)c(OC)c1	1.6	·	·	·	·	·
OC[C@@H]1CC[C@@H](Cc2ccc(-c3ccccc3)cc2)O1	-43.4	·	·	·	·	·
Cc1cc(C(=O)CSc2nnc(-c3cccc(F)c3)n2N)c(C)n1Cc1ccc2c(c1)OCO2	45.1	12.3	30.2	8.5	12.0	74.8*
Oc1ccc(N=Nc2ccc3c(c2)OCCO3)c(O)c1	-76.5	4.4	-11.7	-3.9	84.5*	·
CCOC(=O)c1c(CCl)nc2ccccc2c1-c1ccccc1	0.7	0.6	2.9	11.6	-15.2	·
N#C/C(=C\c1cn(-c2ccccc2)nc1-c1ccccc1)S(=O)(=O)c1ccccc1	30.6	3.8	-13.6	1.9	-2.4	4.7
Cc1ccc2c(=O)[nH]c(Nc3nc(C)cc(-c4ccccc4)n3)nc2c1	28.3	15.2	17.5	89.0*	7.6	·
Cc1nn(C)cc1CN1CCCC(C(=O)c2ccc(-c3ccccc3)c(F)c2)C1 (stereo not given)	-8.5	9.2	41.8	-14.3	26.0	97.3*
COc1cc(OC)cc(C(=O)NNC(=S)NC(=O)c2cccnc2)c1	15.9	6.0	-9.2	16.1	15.8	·
COc1ccc(/C=N/NC(=O)c2nn(-c3ccccc3)c(=O)c3c(N)scc23)cc1	-8.4	-7.2	2.9	11.6	·	82.7*
CN(C(=O)COC(=O)c1sc2ccccc2c1Cl)C1CCCCC1	-6.6	-7.6	8.7	23.8	-4.3	-10.6
COC(=O)C1CCN(Cc2ccc(C)cc2)CC1	-9.4	·	-11.7	-6.0	-8.3	90.8*
CCCn1c(=O)c(C(=O)Nc2cccc(C)n2)c(O)c2ccccc21	23.8	·	-14.8	-7.8	3.4	·
CCOC(=O)C1CCN(Cc2ccc(F)c(Br)c2)CC1	-5.7	-3.8	-2.7	8.7	-19.1	76.7*
CCOC(=O)Nc1ccc2c(c1)N(C(=O)CCN1CCN(CCO)CC1)c1ccccc1S2	31.4	0.1	?	5.1	-6.9	0.0
CN(C)c1ccc(/C=C/c2ccc3ccccc3n2)cc1	·	76.2*	49.6	75.2*	83.9*	·
S=C(NCc1cccnc1)Nc1ccc(Cl)c(Cl)c1	15.3	-11.0	51.1	6.5	-0.7	98.1*
CCC1=C(OC(=O)N(CC)CC)N2C(=O)OC(=NCCc3c[nH]c4ccccc34)[C@]2(C)[C@H]2C1=CC[C@H]1C(=O)N(C)C(=O)[C@H]12	16.8	1.5	-4.9	2.2	-1.3	·
CCNC(=S)N(Cc1cc2c(C)ccc(C)c2[nH]c1=O)C1CCCC1	-16.1	-5.2	15.1	-11.6	-8.1	66.6*
COc1ccccc1OCC(=O)Nc1c2c(nn1-c1ccccc1)CS(=O)(=O)C2	9.2	-5.2	6.6	-4.2	-9.3	·
N#Cc1c(-c2ccccc2)cc(-c2ccccc2)nc1SCCC(=O)O	40.6	-1.8	31.0	32.6	75.2*	·
CS(=O)(=O)c1ccccc1-c1csc(N2CCC(C(N)=O)CC2)n1	-64.6	-10.2	·	·	-18.4	·

From PubChem
